Activity calls are given as the source filed them. No cut-off for these calls is given here.
How the values were obtained:
PC-3 [1] = experiment: Induction of apoptosis in human PC3 cells assessed as early apoptotic cells at 20 uM after 12 hrs by Annexin V-FITC/propidium iodide staining based flow cytometry (reference value: 0.79%); assay type: functional
How it was run: (§1)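 Cells seeded in 6-well plates for 24 h, then given 20 μM for the stated times. Cells were trypsinized, PBS-washed, stained with annexin V-FITC/PI, and analysed immediately by flow cytometry. Means ± SD of three independent experiments; Student's t test against untreated control.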

PC-3 [2] = experiment: Increase in H2AX protein expression in human PC3 cells at 20 uM after 2 to 48 hrs by western blot analysis; assay type: functional, cell-based
How it was run: (§2)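 Cells treated at 20 μM for various times, lysed in RIPA buffer with protease/phosphatase inhibitors, protein quantified by BCA. Equal protein run on 12% SDS-PAGE, transferred to nitrocellulose, blocked 1 h in 5% milk/TBST, primary antibodies overnight at 4 °C, secondary 1:2000 for 45 min, ECL detection on film. GAPDH used as loading control.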

[3] = Decrease in Cdk4 protein expression in human PC3 cells after 2 to 48 hrs by western blot analysis; assay type: functional, cell-based; conditions: PC-3
How it was run: (§3)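 Western blot of cyclin D1, cyclin E, Cdk4 and p21 in PC3 and DU145 lysates. Lysis in RIPA buffer plus protease inhibitors, BCA quantification, 12% SDS-PAGE, nitrocellulose transfer, milk block, primaries overnight at 4 °C, secondary 1:2000 for 45 min, ECL read-out. GAPDH served as loading control.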

DU-145 [4] = experiment: Induction of apoptosis in human DU145 cells assessed as early apoptotic cells at 20 uM after 4 hrs by Annexin V-FITC/propidium iodide staining based flow cytometry (reference value: 1.60%); assay type: functional; how it was run: as §1
PC-3 [5] = experiment: Induction of apoptosis in human PC3 cells at 20 uM by Annexin V-FITC/propidium iodide staining based flow cytometry; assay type: functional, cell-based; conditions: TDE = time-dependent effect; how it was run: as §1
PC-3 [6] = experiment: Induction of apoptosis in human PC3 cells assessed as necrotic cells at 20 uM after 24 hrs by Annexin V-FITC/propidium iodide staining based flow cytometry (reference value: 0.98%); assay type: functional; how it was run: as §1
[7] = Cell cycle arrest in human PC3 cells assessed as accumulation at G2/M phase at 10 uM after 24 hrs by propidium iodide staining based flow cytometry (reference value: 10.43%); assay type: functional; conditions: PC-3
DU-145 [8] = experiment: Cell cycle arrest in human DU145 cells assessed as accumulation at subG1 phase at 10 uM after 24 hrs by propidium iodide staining based flow cytometry (reference value: 0.28%); assay type: functional
DU-145 [9] = experiment: Cell cycle arrest in human DU145 cells assessed as accumulation at G0/G1 phase at 20 uM after 24 hrs by propidium iodide staining based flow cytometry (reference value: 63.34%); assay type: functional
[10] = Decrease in cyclin D1 protein expression in human DU145 cells by western blot analysis; assay type: functional, cell-based; conditions: DU-145, TDE = time-dependent effect; how it was run: as §3
[11] = Antiproliferative activity against HBE cells assessed as inhibition of cell viability after 24 hrs by MTT assay; assay type: cell-based; conditions: Homo sapiens
How it was run: (§4)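 Cells grown to 50–70% confluence (RWPE1 in K-SFM with pituitary extract and EGF; the other lines in RPMI 1640 with 10% FBS), 5% CO2, 37 °C. Treated for 24 h with DMSO vehicle, compounds, or cisplatin as positive control. MTT (5 mg/mL) added for 4 h, formazan dissolved in DMSO, absorbance read at 570 nm. Viability taken relative to untreated cells after blank subtraction, IC50 fitted from % viability, at least three experiments.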

DU-145 [12] = experiment: Induction of ROS generation in human DU145 cells at 20 uM pretreated for 1 hr with 5 mM antioxidant NAC measured after 24 hrs by DCFH-DA staining based flow cytometry; assay type: functional, cell-based
How it was run: (§5)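 Cells in RPMI 1640 with 10% FBS, 5% CO2, 37 °C, treated at 50−70% confluence (DMSO vehicle). After exposure, cells were loaded with 10 μM DCFH-DA for 30 min at 37 °C, washed, resuspended in PBS, and read at once by flow cytometry. For NAC runs, cells got 5 mM NAC 1 h before compound. ROS reported as ratio relative to untreated control.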

[13] = Decrease in ChK1 protein expression in human PC3 cells at 20 uM after 2 to 48 hrs by western blot analysis; assay type: functional, cell-based; conditions: PC-3; how it was run: as §2
DU-145 [14] = experiment: Cell cycle arrest in human DU145 cells assessed as accumulation at S phase at 10 uM after 24 hrs by propidium iodide staining based flow cytometry (reference value: 25.94%); assay type: functional
DU-145 [15] = experiment: Induction of apoptosis in human DU145 cells assessed as early apoptotic cells at 20 uM after 8 hrs by Annexin V-FITC/propidium iodide staining based flow cytometry (reference value: 1.60%); assay type: functional; how it was run: as §1
DU-145 [16] = experiment: Induction of apoptosis in human DU145 cells assessed as early apoptotic cells at 20 uM after 12 hrs by Annexin V-FITC/propidium iodide staining based flow cytometry (reference value: 1.60%); assay type: functional; how it was run: as §1
DU-145 [17] = experiment: Induction of apoptosis in human DU145 cells assessed as necrotic cells at 20 uM after 8 hrs by Annexin V-FITC/propidium iodide staining based flow cytometry (reference value: 0.21%); assay type: functional; how it was run: as §1
DU-145 [18] = experiment: Cell cycle arrest in human DU145 cells assessed as accumulation at G0/G1 phase at 10 uM after 24 hrs by propidium iodide staining based flow cytometry (reference value: 63.34%); assay type: functional
PC-3 [19] = experiment: Induction of apoptosis in human PC3 cells assessed as late apoptotic cells at 20 uM after 8 hrs by Annexin V-FITC/propidium iodide staining based flow cytometry (reference value: 7.92%); assay type: functional; how it was run: as §1
PC-3 [20] = experiment: Induction of apoptosis in human PC3 cells assessed as early apoptotic cells at 20 uM after 24 hrs by Annexin V-FITC/propidium iodide staining based flow cytometry (reference value: 0.79%); assay type: functional; how it was run: as §1
NCI-H292 = experiment: Antiproliferative activity against human NCI-H292 cells assessed as inhibition of cell viability after 24 hrs by MTT assay; assay type: functional, cell-based; conditions: NCI-H292, 24 h; how it was run: as §4
[21] = Antiproliferative activity against human PC3 cells assessed as inhibition of cell viability after 24 hrs by MTT assay; assay type: functional, cell-based; conditions: PC-3, 24 h; how it was run: as §4
[22] = target: Breast cancer type 1 susceptibility protein (Homo sapiens) (UniProt P38398); experiment: Inactivation of BRCA1 in human DU145 cells assessed as decline in BRCA1 phosphorylation at Ser1524 at 20 uM by western blot analysis; assay type: cell-based; conditions: DU-145; how it was run: as §2
Breast cancer type 1 susceptibility protein (Homo sapiens), sequence (P38398 whole entry, looked up): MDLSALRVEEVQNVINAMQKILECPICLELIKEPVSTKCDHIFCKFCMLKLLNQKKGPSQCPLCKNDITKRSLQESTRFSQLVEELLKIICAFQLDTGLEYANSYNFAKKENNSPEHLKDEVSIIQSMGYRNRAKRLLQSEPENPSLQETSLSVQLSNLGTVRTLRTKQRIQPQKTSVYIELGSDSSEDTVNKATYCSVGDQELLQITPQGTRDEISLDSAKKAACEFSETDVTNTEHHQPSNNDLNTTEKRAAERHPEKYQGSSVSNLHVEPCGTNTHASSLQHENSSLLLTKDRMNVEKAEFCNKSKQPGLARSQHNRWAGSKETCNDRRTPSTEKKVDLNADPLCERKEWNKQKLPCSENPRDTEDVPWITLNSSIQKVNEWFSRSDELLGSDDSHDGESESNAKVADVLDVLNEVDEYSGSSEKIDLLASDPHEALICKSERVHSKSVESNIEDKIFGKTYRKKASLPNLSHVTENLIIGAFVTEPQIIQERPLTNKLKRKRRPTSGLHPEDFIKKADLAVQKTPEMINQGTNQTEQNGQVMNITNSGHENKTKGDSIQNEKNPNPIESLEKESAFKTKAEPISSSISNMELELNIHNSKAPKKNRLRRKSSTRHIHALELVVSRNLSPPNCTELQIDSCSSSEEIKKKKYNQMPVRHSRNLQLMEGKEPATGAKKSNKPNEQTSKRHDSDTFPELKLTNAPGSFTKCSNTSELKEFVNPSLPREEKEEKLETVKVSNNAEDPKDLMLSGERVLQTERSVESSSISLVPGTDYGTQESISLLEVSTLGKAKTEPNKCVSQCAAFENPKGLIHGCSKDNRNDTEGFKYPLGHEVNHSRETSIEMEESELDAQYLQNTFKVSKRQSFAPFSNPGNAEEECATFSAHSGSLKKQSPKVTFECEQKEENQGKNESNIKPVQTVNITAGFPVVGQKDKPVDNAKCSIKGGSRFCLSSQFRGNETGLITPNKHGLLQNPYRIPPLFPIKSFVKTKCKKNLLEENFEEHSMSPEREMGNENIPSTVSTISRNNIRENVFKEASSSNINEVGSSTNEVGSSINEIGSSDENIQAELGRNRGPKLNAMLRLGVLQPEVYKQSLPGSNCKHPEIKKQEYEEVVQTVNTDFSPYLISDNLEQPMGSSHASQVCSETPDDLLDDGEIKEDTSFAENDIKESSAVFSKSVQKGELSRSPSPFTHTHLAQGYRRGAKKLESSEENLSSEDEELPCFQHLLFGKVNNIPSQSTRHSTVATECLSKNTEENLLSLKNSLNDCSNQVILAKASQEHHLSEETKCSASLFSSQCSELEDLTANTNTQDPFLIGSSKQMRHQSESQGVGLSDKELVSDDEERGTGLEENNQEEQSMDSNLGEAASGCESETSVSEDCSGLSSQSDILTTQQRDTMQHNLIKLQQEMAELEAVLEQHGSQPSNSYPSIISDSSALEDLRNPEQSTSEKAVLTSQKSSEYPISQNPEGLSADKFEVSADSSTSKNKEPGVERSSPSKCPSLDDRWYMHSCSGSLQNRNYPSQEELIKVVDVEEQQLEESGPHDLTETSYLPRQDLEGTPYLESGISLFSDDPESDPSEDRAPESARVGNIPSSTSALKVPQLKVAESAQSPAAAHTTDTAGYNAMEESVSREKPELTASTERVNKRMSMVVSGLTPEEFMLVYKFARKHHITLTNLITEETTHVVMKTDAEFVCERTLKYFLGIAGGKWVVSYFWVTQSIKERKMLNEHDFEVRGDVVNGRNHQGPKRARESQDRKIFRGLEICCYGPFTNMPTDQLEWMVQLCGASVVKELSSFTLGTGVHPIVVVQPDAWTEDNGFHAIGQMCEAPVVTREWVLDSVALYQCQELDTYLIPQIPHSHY

[23] = Decrease in Cdk4 protein expression in human DU145 cells after 2 to 48 hrs by western blot analysis; assay type: functional, cell-based; conditions: DU-145; how it was run: as §3
DU-145 [24] = experiment: Induction of apoptosis in human DU145 cells assessed as necrotic cells at 20 uM after 4 hrs by Annexin V-FITC/propidium iodide staining based flow cytometry (reference value: 0.21%); assay type: functional; how it was run: as §1
PC-3 [25] = experiment: Induction of ROS generation in human PC3 cells at 20 uM pretreated for 1 hr with 5 mM antioxidant NAC measured after 24 hrs by DCFH-DA staining based flow cytometry; assay type: functional, cell-based; how it was run: as §5
DU-145 [26] = experiment: Induction of DNA damage in human DU145 cells assessed as gamma-H2AX phosphorylation at ser139 at 20 uM by western blot analysis; assay type: functional, cell-based; conditions: TDE = time-dependent effect; how it was run: as §2
PC-3 [27] = experiment: Induction of apoptosis in human PC3 cells assessed as late apoptotic cells at 20 uM after 12 hrs by Annexin V-FITC/propidium iodide staining based flow cytometry (reference value: 7.92%); assay type: functional; how it was run: as §1

Q: With `C=C[C@@](C)(O)CC[C@@H]1C(C)=CC[C@@H]2C(C)(C)CCC[C@@]12C` as the compound, how does the Activity (PC-3 [1]) read?
A: The Activity was 3.51%.

Q: And the Activity (PC-3 [2])?
A: Its Activity is “inactive”.

Q: And the inhibition [3]?
A: Its inhibition is “Active”.

Q: And the Activity (DU-145 [4])?
A: Its Activity is 4%.

Q: What about the Activity (PC-3 [5]) of the same compound?
A: The Activity was “tde”.

Q: What about the Activity (PC-3 [6]) of the same compound?
A: The Activity was 10.21%.

Q: What about the Activity [7] of the same compound?
A: The Activity was 11.1%.

Q: What about the Activity (DU-145 [8]) of the same compound?
A: The Activity was 1.97%.

Q: And the Activity (DU-145 [9])?
A: The Activity was 75.55%.

Q: What about the inhibition [10] of the same compound?
A: Its inhibition is “tde”.

Q: What about the IC50 [11] of the same compound?
A: The IC50 was 53.9 µM.

Q: What about the Activity (DU-145 [12]) of the same compound?
A: Its Activity is “inactive”.

Q: What about the inhibition [13] of the same compound?
A: The inhibition was “Active”.

Q: What about the Activity (DU-145 [14]) of the same compound?
A: The Activity was 21.68%.

Q: And the Activity (DU-145 [15])?
A: Its Activity is 4.56%.

Q: And the Activity (DU-145 [16])?
A: The Activity was 6.55%.

Q: And the Activity (DU-145 [17])?
A: Its Activity is 2.44%.

Q: And the Activity (DU-145 [18])?
A: Its Activity is 67.97%.

Q: And the Activity (PC-3 [19])?
A: Its Activity is 15.29%.

Q: What about the Activity (PC-3 [20]) of the same compound?
A: The Activity was 1.61%.

Q: What about the IC50 (NCI-H292) of the same compound?
A: The IC50 was 17.1 µM.

Q: And the IC50 [21]?
A: Its IC50 is 26.6 µM.

Q: What about the inhibition [22] of the same compound?
A: The inhibition was “Active”.

Q: And the inhibition [23]?
A: Its inhibition is “Active”.

Q: What about the Activity (DU-145 [24]) of the same compound?
A: The Activity was 1.54%.

Q: And the Activity (PC-3 [25])?
A: The Activity was “inactive”.

Q: And the Activity (DU-145 [26])?
A: Its Activity is “tde”.

Q: And the Activity (PC-3 [27])?
A: Its Activity is 12.66%.
